Activity calls are given as the source filed them.
Legend:
[1] = test system: MCF7; test: Reduction of glutathione synthesis in human MCF7 cells at 25 uM after 25 hrs; type: functional; set-up: scale not given: the % may be the effect or the level left
[2] = molecular target: T1, Thioredoxin reductase 1, cytoplasmic (Rattus norvegicus) (UniProt O89049); test: Inhibition of NADPH-reduced rat recombinant TrxR1 at >0.5 uM attenuated in presence of 1 mM Glutathione after 30 minis
T1 sequence (whole entry): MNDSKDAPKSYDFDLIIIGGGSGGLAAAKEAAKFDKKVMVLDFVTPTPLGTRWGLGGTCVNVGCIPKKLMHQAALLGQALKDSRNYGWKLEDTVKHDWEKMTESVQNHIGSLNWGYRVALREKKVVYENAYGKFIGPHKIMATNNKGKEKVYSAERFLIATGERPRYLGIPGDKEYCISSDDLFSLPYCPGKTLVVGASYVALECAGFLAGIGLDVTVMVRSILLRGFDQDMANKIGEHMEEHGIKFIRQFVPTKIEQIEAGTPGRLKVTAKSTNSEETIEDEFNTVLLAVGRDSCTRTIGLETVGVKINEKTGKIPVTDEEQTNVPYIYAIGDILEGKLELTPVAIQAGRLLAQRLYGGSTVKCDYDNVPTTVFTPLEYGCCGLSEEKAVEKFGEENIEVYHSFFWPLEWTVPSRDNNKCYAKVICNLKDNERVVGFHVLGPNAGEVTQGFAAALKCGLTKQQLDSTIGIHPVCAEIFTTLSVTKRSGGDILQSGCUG
Outline: (§1)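 NADPH-reduced rat TrxR (10 nM) with 2 μM human Trx, with or without 1 mM GSH, was incubated with ATO for 30 min in Tris/EDTA pH 7.5 containing 200 μM NADPH. Trx-system activity was read after adding 200 μM NADPH/160 μM insulin, as ΔA340/min over the initial 5 min.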

[3] = test system: MCF7; test: Inhibition of human MCF7 cell growth after 24 hrs by XTT assay; type: functional, cell-based
Outline: (§2)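 MCF-7 cells in RPMI 1640/10% FCS were seeded at 6 × 10^3 cells per well, grown overnight, then exposed to ATO for 24 or 48 h. Medium was replaced with XTT labeling mixture for 3 h and A492 of the formazan read as the measure of proliferation/viability.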

[4] = test system: MCF7; test: Reduction of human MCF7 cell growth at 2.5 uM after 48 hrs by XTT assay; type: functional, cell-based; outline: as §2
[5] = molecular target: T1, Thioredoxin reductase 1, cytoplasmic (Rattus norvegicus); test: Inhibition of NADPH-reduced rat recombinant TrxR1 at 0.1 uM attenuated in presence of 1 mM Glutathione after 30 minis; outline: as §1
[6] = molecular target: T1, Thioredoxin reductase 1, cytoplasmic (Rattus norvegicus); test: Inhibition of NADPH-reduced rat recombinant TrxR1 at 0.25 uM attenuated in presence of 1 mM Glutathione after 30 minis; outline: as §1
[7] = test system: MCF7; test: Reduction of human MCF7 cell growth at 5.0 uM after 48 hrs by XTT assay; type: functional, cell-based; outline: as §2
[8] = molecular target: T1, Thioredoxin reductase 1, cytoplasmic (Rattus norvegicus); test: Inhibition of NADPH-reduced rat recombinant TrxR1 assessed as […] by DTNB reduction assay
Outline: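 Recombinant rat TrxR1 (50 nM), NADPH-reduced, was preincubated with ATO (0.05–5 μM) for 30 min in 50 mM Tris·HCl/1 mM EDTA pH 7.5 with 200 μM NADPH. Activity was then measured with 5 mM DTNB by following A412; the rate was the slope over the initial 2 min. Duplicate experiments; IC50 after 30-min incubation.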

[9] = test system: Escherichia coli; test: Inhibition of Escherichia coli thioredoxin upto 5 uM by insulin reduction method
Outline: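 25 nM E. coli TrxR plus 2 μM E. coli Trx were preincubated with ATO for 30 min in 50 mM Tris·HCl/1 mM EDTA pH 7.5 with 200 μM NADPH. Then 200 μM NADPH/160 μM insulin was added and A340 followed. Activity was taken as ΔA340/min over the initial 5 min.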

Measured: Activity

CCCCS(=N)(=O)CCC(N)C(=O)O (centres undefined) [BUTHIONINE SULFOXIMINE]
80%: [1]

O=[As][As+](=O)[O-] (centres undefined)
inactive: [2] | [3] | [8] | [9]
not listed: [1]
active: all other assays above

Source: ChEMBL document CHEMBL1147045, “Targeting thioredoxin reductase is a basis for cancer therapy by arsenic trioxide” (2007)
